Data as given in ChEMBL document CHEMBL1139334, “Discovery of novel analgesic and anti-inflammatory 3-arylamine-imidazo[1,2-a]pyridine symbiotic prototypes” (Bioorg Med Chem, 2009).
Calls of active or inactive are those of the source. The rule behind the calls is not given here.

Tests used:
[1] = system: Rattus norvegicus; experiment: Antiinflammatory activity in Wistar rat assessed as inhibition of carrageenan-induced paw edema at 100 umol/kg, po measured 3 hrs post carrageenan challenge; format: functional
Procedure, shortened: (§1)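 Fasted Wistar rats of both sexes (150–200 g) were dosed orally with a suspension in 5% arabic gum in saline; controls received vehicle. After 1 h, 1% carrageenan (0.1 ml, […]) was injected subplantarly into the right hind paw and sterile saline into the left. Paw volumes were read by glass plethysmometer 3 h later. Edema is the carrageenan-minus-saline paw volume; results are % inhibition versus vehicle.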

[2] = system: Mus musculus; experiment: Analgesic activity in Swiss mouse assessed as inhibition of acetic acid-induced abdominal constriction at 100 umol/kg, po administered 1 hr before acetic acid challenge; format: functional; conditions: Abdomen
Procedure, shortened: (§2)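 Swiss mice (18–23 g) received compounds orally as a suspension in 5% arabic gum in saline; controls received an equal volume of vehicle. After 1 h, 0.6% acetic acid (0.1 ml/10 g) was given ip. Constrictions were counted for 20 min, starting 10 min after injection. Results are % inhibition versus vehicle; N = 7–10 per group; mean ± SEM; one-way ANOVA with Dunnett test.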

[3] = system: Rattus norvegicus; experiment: Antihyperalgesic activity in Wistar rat assessed as inhibition of capsaicin-induced thermal hyperalgesia at 100 umol/kg, po; format: functional, organism-based
Procedure, shortened: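 Fasted Wistar rats of both sexes (150–200 g) had basal and acclimatization withdrawal latencies recorded on a 52 °C hot plate. Compound was given orally 1 h before an intraplantar injection of 5% capsaicin in DMSO into the right hind paw. Right hind paw withdrawal latency was timed by chronometer at 2, 5, 10, 30 and 60 min post-challenge.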

[4] = system: Mus musculus; experiment: Analgesic activity in po dosed Swiss mouse assessed as inhibition of acetic acid-induced abdominal constriction administered 1 hr before acetic acid challenge; format: functional; conditions: Abdomen; procedure, shortened: as §2
[5] = biological target: T1, Prostaglandin G/H synthase 2 (Homo sapiens, UniProt P35354); experiment: Inhibition of PGHS2 in human whole blood assessed as inhibition of TXB2 production by radioimmunoassay; format: tissue-based
T1 sequence (P35354 whole entry): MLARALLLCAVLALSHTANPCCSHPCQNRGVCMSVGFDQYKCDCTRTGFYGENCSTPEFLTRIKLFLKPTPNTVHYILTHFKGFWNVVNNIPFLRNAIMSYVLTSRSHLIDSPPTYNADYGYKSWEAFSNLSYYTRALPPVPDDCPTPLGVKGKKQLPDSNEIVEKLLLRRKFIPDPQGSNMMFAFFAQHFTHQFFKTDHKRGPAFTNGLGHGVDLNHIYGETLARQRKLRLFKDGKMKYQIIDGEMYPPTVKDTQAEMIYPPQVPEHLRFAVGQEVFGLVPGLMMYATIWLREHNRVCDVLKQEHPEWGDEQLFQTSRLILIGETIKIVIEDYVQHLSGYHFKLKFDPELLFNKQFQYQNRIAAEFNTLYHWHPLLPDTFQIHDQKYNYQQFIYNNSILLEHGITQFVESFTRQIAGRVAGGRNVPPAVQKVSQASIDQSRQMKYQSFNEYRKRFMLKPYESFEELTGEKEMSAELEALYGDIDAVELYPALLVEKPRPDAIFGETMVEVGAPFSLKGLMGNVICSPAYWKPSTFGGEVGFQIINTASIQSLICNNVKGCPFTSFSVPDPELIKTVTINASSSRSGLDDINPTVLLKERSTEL

[6] = system: Rattus norvegicus; experiment: Antiinflammatory activity in po dosed Wistar rat assessed as inhibition of carrageenan-induced paw edema measured 3 hrs post carrageenan challenge; format: functional; procedure, shortened: as §1

| SMILES | inhibition in vivo at 100 µmol/kg [1] [%] | inhibition in vivo at 100 µmol/kg [2] [%] | Activity [3] | ED50 [4] [µmol/kg] | IC50 [5] [µM] | ED50 [6] [µmol/kg] |
| --- | --- | --- | --- | --- | --- | --- |
| CS(=O)(=O)c1ccc(Nc2c(-c3ccncc3)nc3ccccn23)cc1 | 1.8 | 33.6 | Active | – | – | – |
| CS(=O)(=O)c1ccc(-c2nc3ccccn3c2Nc2ccccc2)cc1 | 28.2 | 7.4 | inactive | – | – | – |
| CS(=O)(=O)c1ccc(Nc2c(-c3ccccn3)nc3ccccn23)cc1 | 18.5 | 33.7 | Active | – | – | – |
| COc1ccc(Nc2c(-c3ccc(S(C)(=O)=O)cc3)nc3ccccn23)cc1 | 41.7 | 53 | inactive | 22.7 | 2.8 | 8.7 |
| CS(=O)(=O)c1ccc(-c2nc3ccccn3c2Nc2ccccn2)cc1 | 17.2 | 22.2 | Active | – | – | – |
| c1ccc(Nc2c(-c3ccncc3)nc3ccccn23)cc1 | 49.9 | 13 | Active | – | – | 11.5 |
| c1ccc(Nc2c(-c3ccccc3)nc3ccccn23)cc1 | 63.9 | 10.8 | Active | – | – | 14.5 |
| c1ccc(Nc2c(-c3ccccn3)nc3ccccn23)cc1 | 33.4 | -3 | Active | – | 18.5 | – |
| Cc1ccc(-c2cc(C(F)(F)F)nn2-c2ccc(S(N)(=O)=O)cc2)cc1 [CELECOXIB] | 30 | 46.1 | – | 247 | – | 87.7 |
